Assay outcomes: PubChem, several laboratories
PKA-R1A act – PKA-R1A complex activation. P00514+P68181. PKA-R1A dissociation, Cy5-IP20 fluorescence polarization; scaled: DMSO 0%, 113 µM cGMP 100%. activation, % at 11.4 µM. 340,000 tested, 0.083% active. AID 504707;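 active = percent activation above the mean of all tested compounds plus 3 SD, cut at about 19% in these data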;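 also: higher means more PKAc released from R1A so a rise in polarization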
UCH37 inh – blocks the human deubiquitinase UCH37. Q9Y5K5. purified proteasome/UCH37, Ub-AMC cleavage fluorescence. inhibition, % (test concentration not listed). 330,000 tested, 0.33% active. AID 588478;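 active = mean inhibition over replicate wells above about 20%, limit read from the data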;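 also: 0% = compound-free wells with enzyme and 100% = wells lacking proteasome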
Target sequence (Q9Y5K5 whole entry, looked up): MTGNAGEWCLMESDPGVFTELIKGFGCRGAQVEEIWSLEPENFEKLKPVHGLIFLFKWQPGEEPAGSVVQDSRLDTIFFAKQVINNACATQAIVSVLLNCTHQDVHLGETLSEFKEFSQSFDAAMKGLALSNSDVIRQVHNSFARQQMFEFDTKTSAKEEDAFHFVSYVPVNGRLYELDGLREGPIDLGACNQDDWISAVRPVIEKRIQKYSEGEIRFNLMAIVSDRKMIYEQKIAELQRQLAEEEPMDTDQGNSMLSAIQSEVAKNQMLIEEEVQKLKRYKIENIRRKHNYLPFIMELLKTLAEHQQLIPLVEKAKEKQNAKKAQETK
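Reagent: Ub-AMC substrate; assay system: Proteasome-associated human UCH37 deubiquitinase; controls: no-proteasome and no-compound wells; read-out: % inhibition of Ub-AMC cleavage fluorescence; timing: 30 min preincubation with enzyme, 25 min cleavage at room temperature; signal: AMC fluorescence from Ub-AMC cleavage, excitation 355 nm, emission 460 nm; buffer or medium: Tris-HCl pH 7.4 plus ovalbumin, ATP-MgCl2, DTT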
aDG glyco up – increases alpha dystroglycan glycosylation; activation, % at 10 µM; AID 624168; 360,000 tested, 0.22% active; Pro5-aDG cells, alpha-DG glycosylation AlphaScreen (IIH6); 0% Pro5, 100% B10-LARGE cell signal;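 active = activation of at least 8% versus controls, or a plate z-score of at least 8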;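 also: Pro5 are CHO cells carrying HIG-tagged alpha-DG that lacks glycosylation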
PKA-R2B activ – activates the human PKA-R2B holoenzyme complex. activation, % at 11.4 µM. 340,000 tested, 0.079% active. P22694+P31323. PKA-R2B holoenzyme dissociation, Cy5-IP20 fluorescence polarization; R2B truncated from residue 108, S112A mutant; 0% DMSO only, 100% 113 µM cGMP. AID 504700;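 active = activation above a cutoff set at the mean over all compounds plus 3 SD, cut at about 18% in these data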;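 also: higher means more holoenzyme dissociation and a rise in polarization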
Fh CTSL1 inh – cathepsin L1 inhibition, PFM18AAP counter-screen; recombinant F. hepatica cathepsin L1, Z-Leu-Arg-MCA fluorescence; AID 1906; inhibition, % at 5.96 µM; 300,000 tested, 0.49% active;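 active = inhibition above the mean of all tested compounds plus 3 SD, set per screening campaign, cut at about 17% in these data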;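 also: 0% = plate median of test compound wells and 100% = 1 µM Z-Phe-Ala-diazomethylketone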
R2B FP artifact – counter-screen for PKA-R2B activators: fluorescence polarization artifacts | shares compounds with PKA-R2B activ | FP artifact counterscreen | activation, % at 11.4 µM | 270 tested, 6% active | AID 504796; in the data active = activation above about 20%;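 also: Cy5 labelled IP20 peptide probe with compound but no PKA protein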
PKA-R2B act conf – PKA-R2B complex activation, confirmation; 270 tested, 9% active; AID 504797; shares compounds with PKA-R2B activ; activation, % at 11.4 µM; fluorescence polarization; in the data active = activation above about 19%
An asterisk follows results filed as active; nt = not tested or not shown. In the library only some 0.94% were active in any assay of this set; here they are far more common.

SMILES	PKA-R1A act	UCH37 inh	aDG glyco up	PKA-R2B activ	Fh CTSL1 inh	R2B FP artifact	PKA-R2B act conf
CC1=NN(c2ccc(C)cc2)C(=O)/C1=C/c1ccc(-c2cc([N+](=O)[O-])ccc2O)o1	-3	3	0	2	nt	nt	nt
CCOC(=O)CC(C)=NNC(=O)C1CC1(c1ccccc1)c1ccccc1 (centres undefined)	nt	0	nt	nt	nt	nt	nt
COCCN1C=C2C(=O)C(C)(OC(=O)CCC(=O)OC)C(=O)C=C2C=C1C1CC1 (centres undefined)	0	6	0	20*	12	2	-3
COc1cc(C=Nn2cc(-c3ccccc3)[nH]c2=S)cc(OC)c1O	nt	4	nt	nt	nt	nt	nt
O=C(CNC(=O)c1cccc(F)c1)NN=Cc1cccc([N+](=O)[O-])c1	nt	5	nt	nt	nt	nt	nt
S=c1[nH]ncn1N=Cc1ccccc1	nt	2	nt	nt	nt	nt	nt
Cn1cnc(S(=O)(=O)Nc2cc(C(F)(F)F)ccc2N2CCOCC2)c1	-4	3	0	20*	1	1	-1
CCOc1ccc(C=NNC(=O)c2cccc3ccccc23)c(OCC)c1	nt	1	nt	nt	nt	nt	nt
O=C(NCc1ccccc1)C1=C[C@H](c2ccc3c(c2)OCO3)C[C@H](OCc2ccc(CO)cc2)O1	-4	4	0	-7	1	nt	nt
COc1ccc(S(=O)(=O)N2CCOCC2)cc1NC(=O)COC(=O)c1[nH]c(C)c(C(C)=O)c1C	-8	2	0	-9	nt	nt	nt
CCCCNC(=O)c1c(N)n(N=Cc2ccccn2)c2nc3ccccc3nc12	nt	6	nt	nt	nt	nt	nt
CCN(CC)C(=O)c1cccc(C)c1	-12	3	0	1	-3	nt	nt
Cc1cc(C(=O)NC2CCCN(Cc3ccc(Cl)cc3)C2)c(C)o1 (centres undefined)	3	4	0	20*	-4	2	0
CCOc1ccc(NC(=O)CN2C(=O)NC3(CCCCCC3)C2=O)cc1	-4	3	0	20*	nt	-3	-3
CC(C)COC(=O)Cc1c(O)c2ccccc2[nH]c1=O	15	2	0	21*	0	4	2
CC(=O)N1CCCC(C(=O)c2ccc3c4c(cccc24)CC3)C1 (centres undefined)	1	-36	0	25*	-1	2	0
O=C(C(Cl)Cl)N1CCN(Cc2ccc3c(c2)OCO3)CC1	1	1	0	-2	-10	nt	nt
O=C(Nc1ccc(Cl)cn1)c1cccc(S(=O)(=O)N2CCCCCC2)c1	4	nt	0	20*	nt	2	-2
N#CC(=NNc1cccc(C(F)(F)F)c1)C(=O)c1csc(-c2cccnc2)n1	nt	11	nt	nt	nt	nt	nt
Cc1ccc(C(C)C)c(O)c1C(=O)O	-4	nt	0	19*	nt	5	2
CCOC(=O)NN=Cc1cn(Cc2ccc(Cl)cc2)c2ccccc12	nt	4	nt	nt	nt	nt	nt
COc1ccc(OC)c(C(=O)NC(CC(N)=O)c2ccc(N3CCN(c4ccccn4)CC3)c([N+](=O)[O-])c2)c1 (centres undefined)	-4	3	0	21*	-2	-3	2
Cc1cccc(Nc2ncnc(N)n2)c1	-1	-2	0	21*	4	6	5
COc1ccc(Nc2nc(NCCO)nc(N3CCCC3)n2)cc1	12	3	0	0	-3	nt	nt
COc1ccc(NC(=O)N2CCN(C(=O)Nc3ccc(OC)cc3)CC2)cc1	-13	5	0	-14	-6	nt	nt
SMILES	PKA-R1A act	UCH37 inh	aDG glyco up	PKA-R2B activ	Fh CTSL1 inh	R2B FP artifact	PKA-R2B act conf
O=C(NC1CCCCC1)c1ccc(Br)o1	-9	-1	0	18*	1	-3	2
O=C(NC1CCCCCC1)c1c(O)nc2sccn2c1=O	3	-2	1	-6	5	nt	nt
CCCC(c1nnnn1CC(=O)OCC)N(Cc1cc2c(C)cc(C)cc2[nH]c1=O)C1CCCC1 (centres undefined)	7	0	0	19*	3	4	-1
NC(=S)NN=Cc1ccccc1OC(=O)/C=C/c1ccccc1	nt	0	nt	nt	nt	nt	nt
OCC[C@@H]1C[C@@H](O)[C@H](O)[C@@]2(Cc3ccccc3CCO2)O1	-11	4	0	21*	1	1	0
O=C(COC(=O)c1ccccc1O)NC1CCCc2ccccc21 (centres undefined)	1	-8	0	21*	nt	2	5
O=C(NN=Cc1cccnc1)c1cc(O)c(O)c(O)c1	nt	3	nt	nt	nt	nt	nt
COc1ccc(-n2c(SCC(=O)N3CCOCC3)nc(O)cc2=O)cc1	-14	-1	0	-8	nt	nt	nt
C=CCNC(=O)c1ccc(-c2nc3ccccc3nc2-c2ccccc2)cc1	2	-21	0	22*	-6	-1	4
O=C(NN=Cc1cc2ccccc2nc1Cl)c1ccncc1	nt	-43	nt	nt	nt	nt	nt
COC(=O)CN1C(=S)N(C)C(=O)C1CC(=O)Nc1ccccc1 (centres undefined)	-13	3	0	21*	4	-1	-1
O=C(CN1C(=O)NC2(CCCCCCC2)C1=O)Nc1ccc(OC(F)F)cc1	-5	0	2	-11	nt	nt	nt
CC1=CC2=NC(=O)CC(C)(C(=O)N(CC(=O)NC(C)(C)C)C3CCCC3)N2C=C1 (centres undefined)	-4	-27	0	22*	1	-1	-1
Cc1nnc(C)n1N=Cc1cccc([N+](=O)[O-])c1	nt	3	nt	nt	nt	nt	nt
CCOc1ccc(C2/C(=C(\O)c3ccc(OC)c(OC)c3)C(=O)C(=O)N2c2cc(C)on2)cc1OC (centres undefined)	-1	4	0	-3	3	nt	nt
c1ccc(-c2nnc(OCCN3CCOCC3)c3ccccc23)cc1	-1	2	0	18*	5	0	-4
CCOC(=O)C(=NNc1ccccc1Cl)N(C)C1CCS(=O)(=O)C1 (centres undefined)	nt	10	nt	nt	nt	nt	nt
COc1ccc(C(=O)NC2(C(F)(F)F)N=C3SCCN3C2=O)cc1 (centres undefined)	-1	-2	0	19*	0	0	-3
COC(=O)[C@@H](NC(=O)c1ccc(OC2CCN(Cc3ccccn3)CC2)cc1)C(C)C	6	1	0	20*	-15	-1	-2
Cc1cc(C)c(S(=O)(=O)NCC(=O)O)cc1C	4	1	0	20*	-2	5	4
O=C(COC(=O)C1COc2ccccc2O1)NC1CCCCC1 (centres undefined)	11	3	0	5	nt	nt	nt
CCOc1c(CNCCNC(=O)c2nonc2N)cccc1OC	4	0	0	19*	0	2	6
